# Source: PubChem BioAssay AID651783 (The Scripps Research Institute Molecular Screening Center, 2012)
# Out of some 2,400 compounds screened, about 2,000 (83%) were called active.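 How the source made its calls: active means activation above a cutoff set at the run's mean compound activation plus 3 SD (cut at about 39% in these data); inactive means the rest.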 The set was probably picked from earlier hits. Not all results are given here.
# Molecular target: Trace amine-associated receptor 1 (Homo sapiens) (UniProt Q96RJ0)
# Assay: activators of TAAR1 calcium signal, triplicate retest – Fluo-8 calcium fluorescence, CHO RD-HGA16 cells, confirmation (AID 651783);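 further: promiscuous G-alpha-16 overexpression reroutes TAAR1 signalling from cAMP to calcium; peak fluorescence divided by basal pre-compound fluorescence per well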
# Settings: CHO RD-HGA16 TAAR1, Fluo-8 calcium fluorescence; at 3 µM; hits give high values
# In short: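 Signal – Fluo-8 calcium fluorescence, 5 s basal then 140 s kinetic read · Assay system – RD-HGA16 CHO cells co-expressing hTAAR1 and promiscuous Gα16 · Times – Fluo-8 loading 75 min 37 °C and 30 min RT · Dosing – single nominal final dose of 3 µM per compound · Benchmarks – low DMSO wells, high PEA EC100 wells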
# Trace amine-associated receptor 1 (Homo sapiens), sequence (Q96RJ0 whole entry, looked up): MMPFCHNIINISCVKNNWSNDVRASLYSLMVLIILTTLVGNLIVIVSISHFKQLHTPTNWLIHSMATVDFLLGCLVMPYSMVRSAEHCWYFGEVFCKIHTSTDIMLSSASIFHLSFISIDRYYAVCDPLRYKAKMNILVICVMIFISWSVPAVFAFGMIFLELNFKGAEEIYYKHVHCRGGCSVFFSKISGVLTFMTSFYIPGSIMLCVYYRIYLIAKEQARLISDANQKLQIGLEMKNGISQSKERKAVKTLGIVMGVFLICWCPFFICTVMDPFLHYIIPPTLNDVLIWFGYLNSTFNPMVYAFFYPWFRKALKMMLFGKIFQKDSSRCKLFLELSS
row,SMILES,activation
1,CCCCC(=O)N/N=C/c1c(O)n(CC)c(=S)n(CC)c1=O,106% (active)
2,O=C1NC(=O)N(Cc2ccco2)C(=O)/C1=C\c1ccc(-c2ccc(F)cc2)o1,52.5% (active)
3,CCC(=NCCc1ccccc1)c1c(O)n(C2CCCCC2)c(=O)[nH]c1=O,76.4% (active)
4,NCC(O)c1ccc(O)cc1 (centres undefined),88.3% (active)
5,Clc1ccc2nc3c(c(-c4ccccc4)c2c1)CNCC3,71% (active)
6,CC(Cc1ccccc1)NC=O (centres undefined),82.1% (active)
7,Cc1cccc(N2C(=O)NC(=O)/C(=C\c3cnn(-c4ccccc4)c3)C2=O)c1,46.7% (active)
8,c1ccc(CCNC2CCCCCC2)cc1,91.8% (active)
9,COc1ccc(Br)cc1CNCCc1cccc(Cl)c1,71% (active)
